From ChEMBL document CHEMBL1149267, “The design and enzyme-bound crystal structure of indoline based peptidomimetic inhibitors of hepatitis C virus NS3 protease” (J Med Chem, 2004)

Target: NS3 (Hepatitis C virus, UniProt A3EZJ3)
Assay: Inhibition of HCV NS3 protease
Design: species or system Hepacivirus hominis
Conditions: not given
Procedure, shortened: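 IC50 taken after a 30 min preincubation of enzyme with inhibitor. Each value is the mean of 2 independent measurements, with standard deviations within 35% of the mean.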

NS3, sequence (A3EZJ3 whole entry): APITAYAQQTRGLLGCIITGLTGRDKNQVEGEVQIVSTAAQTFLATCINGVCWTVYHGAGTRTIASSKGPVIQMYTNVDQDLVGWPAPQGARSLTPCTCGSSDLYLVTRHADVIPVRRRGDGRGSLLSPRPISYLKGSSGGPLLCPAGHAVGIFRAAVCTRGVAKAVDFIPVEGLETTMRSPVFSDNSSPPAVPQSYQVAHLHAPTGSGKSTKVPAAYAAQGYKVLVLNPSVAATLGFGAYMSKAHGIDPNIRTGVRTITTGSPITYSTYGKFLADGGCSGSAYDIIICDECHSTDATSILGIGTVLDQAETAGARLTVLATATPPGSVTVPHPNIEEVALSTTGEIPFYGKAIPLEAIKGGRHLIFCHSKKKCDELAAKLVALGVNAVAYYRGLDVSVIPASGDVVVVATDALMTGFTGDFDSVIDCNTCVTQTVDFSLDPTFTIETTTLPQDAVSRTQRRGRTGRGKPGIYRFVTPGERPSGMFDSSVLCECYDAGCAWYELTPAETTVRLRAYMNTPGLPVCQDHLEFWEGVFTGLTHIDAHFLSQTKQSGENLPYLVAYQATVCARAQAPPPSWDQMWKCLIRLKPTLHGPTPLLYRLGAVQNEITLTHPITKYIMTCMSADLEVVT

Compound	IC50
CC(C)C[C@H](NC(=O)C1Cc2ccc(OCC(=O)O)cc2N1)C(=O)NC(CC(F)F)C(=O)C(=O)O (stereo in doubt; 7m)	10 µM
CC(C)C[C@H](NC(=O)C1(Cc2ccc(Cl)s2)Cc2ccccc2N1)C(=O)NC(CC(F)F)C(=O)C(=O)O (stereo partly specified)	3.7 µM
CC(C)C[C@H](NC(=O)C1(Cc2ccsc2C(=O)O)Cc2ccccc2N1)C(=O)NC(CC(F)F)C(=O)C(=O)O (single isomer, unassigned; diastereomer 1)	0.7 µM
CC(C)C[C@H](NC(=O)C1(Cc2ccsc2C(=O)O)Cc2ccccc2N1)C(=O)NC(CC(F)F)C(=O)C(=O)O (single isomer, unassigned; diastereomer 4)	73 µM
CC(C)C[C@H](NC(=O)C1(CC2CCC2)Cc2ccccc2N1)C(=O)NC(CC(F)F)C(=O)C(=O)O (single isomer, unassigned; diastereomer 1)	34 µM
CC(C)C[C@H](NC(=O)C1(Cc2ccsc2C(=O)O)Cc2ccccc2N1)C(=O)NC(CC(F)F)C(=O)C(=O)O (single isomer, unassigned; diastereomer 2)	27 µM
CC(C)C[C@H](NC(=O)C1(Cc2ccsc2C(=O)O)Cc2ccccc2N1)C(=O)NC(CC(F)F)C(=O)C(=O)O (single isomer, unassigned; diastereomer 3)	38 µM
CC(C)C[C@H](NC(=O)C1(C2CCCCC2)Cc2ccccc2N1)C(=O)NC(CC(F)F)C(=O)C(=O)O (single isomer, unassigned; diastereomer 1)	69 µM

The remaining lines, values ahead:

IC50	Compound
50 µM	CC(C)C[C@H](NC(=O)C1Cc2ccccc2N1)C(=O)NC(CC(F)F)C(=O)C(=O)O (single isomer, unassigned; diastereomer 2)
27 µM	CC(C)C[C@H](NC(=O)C1Cc2ccc(OCC(=O)O)cc2N1)C(=O)NC(CC(F)F)C(=O)C(=O)O (single isomer, unassigned; diastereomer 2)

Target: NS3 (Hepatitis C virus) (UniProt A3EZJ3)
Sequence (A3EZJ3 as listed by the source): as the sequence (A3EZJ3 whole entry) above
Assay: Inhibition of HCV NS3 protease at 100 uM
Conditions: Hepacivirus hominis

Compound	inhibition
CC(C)C[C@H](NC(=O)C1(CC2CCC2)Cc2ccccc2N1)C(=O)NC(CC(F)F)C(=O)C(=O)O (single isomer, unassigned; diastereomer 2)	< 50%
CC(C)C[C@H](NC(=O)C1(C2CCCCC2)Cc2ccccc2N1)C(=O)NC(CC(F)F)C(=O)C(=O)O (single isomer, unassigned; diastereomer 2)	< 50%

Second part, the compound after the results:

inhibition	Compound
< 50%	CC(C)C[C@H](NC(=O)C1Cc2ccccc2N1)C(=O)NC(CC(F)F)C(=O)C(=O)O (single isomer, unassigned; diastereomer 1)
< 50%	CC(C)C[C@H](NC(=O)C1Cc2ccccc2N1)C(=O)NC(CC(F)F)C(=O)C(=O)O (single isomer, unassigned; diastereomer 3)
< 50%	CC(C)C[C@H](NC(=O)C1Cc2ccc(OCC(=O)O)cc2N1)C(=O)NC(CC(F)F)C(=O)C(=O)O (single isomer, unassigned; diastereomer 3)
< 50%	CC(C)C[C@H](NC(=O)C1Cc2ccc(OCC(=O)O)cc2N1)C(=O)NC(CC(F)F)C(=O)C(=O)O (single isomer, unassigned; diastereomer 4)
